Laboratory results as given in ChEMBL document CHEMBL1135907, “Novel 5-substituted 2,4-thiazolidinedione and 2,4-oxazolidinedione derivatives as insulin sensitizers with antidiabetic activities” (J Med Chem, 2002).

Assays:
Rattus norvegicus [1] = organism: Rattus norvegicus; experiment: (§1) Effective dose for 25% reduction in glucose-lowering activity in Wistar fatty rats; format: functional
Summary of the method: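 Wistar fatty rats (10–15 weeks old), five per group, allocated by plasma glucose and triglyceride. Oral dosing by stomach tube once daily for 6 d at three doses, suspended in 0.5% methyl cellulose; CE-2 pellets and water ad libitum. Tail-vein plasma glucose measured; ED25 taken from the three-dose response by linear regression.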

Mus musculus [2] = organism: Mus musculus; experiment: Effective dose for 25% reduction in plasma glucose-lowering activity in KKAy mice; format: functional
Summary of the method: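 KKAy mice (9–13 weeks old), five per group, allocated by blood glucose after 3 d on powdered CE-2 chow. Compounds given as dietary admix at three levels chosen from first screening, 4 d ad libitum. Orbital-vein plasma glucose assayed enzymatically. Dose in mg/kg/d computed from food intake and body weight; ED25 derived by linear regression.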

RXR alpha/PPAR gamma = target: T1, RXR alpha/PPAR gamma (Homo sapiens, UniProt P19793+P37231); experiment: Transcriptional activation in COS cells expressing PPAR gamma and RXR alpha
T1 sequence (P37231 whole entry): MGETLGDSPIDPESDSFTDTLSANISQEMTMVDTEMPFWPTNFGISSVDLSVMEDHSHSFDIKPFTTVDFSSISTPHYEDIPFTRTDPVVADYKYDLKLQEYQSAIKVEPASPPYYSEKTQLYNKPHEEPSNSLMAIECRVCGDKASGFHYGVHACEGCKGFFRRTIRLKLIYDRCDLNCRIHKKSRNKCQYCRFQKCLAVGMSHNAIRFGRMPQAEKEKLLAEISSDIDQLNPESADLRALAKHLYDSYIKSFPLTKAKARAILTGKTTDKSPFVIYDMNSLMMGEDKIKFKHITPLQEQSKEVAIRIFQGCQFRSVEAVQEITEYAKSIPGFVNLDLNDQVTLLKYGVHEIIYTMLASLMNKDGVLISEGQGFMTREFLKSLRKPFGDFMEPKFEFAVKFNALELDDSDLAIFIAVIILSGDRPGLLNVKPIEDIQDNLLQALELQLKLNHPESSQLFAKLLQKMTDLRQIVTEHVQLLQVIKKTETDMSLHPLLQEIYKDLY
T1 sequence (P19793 whole entry): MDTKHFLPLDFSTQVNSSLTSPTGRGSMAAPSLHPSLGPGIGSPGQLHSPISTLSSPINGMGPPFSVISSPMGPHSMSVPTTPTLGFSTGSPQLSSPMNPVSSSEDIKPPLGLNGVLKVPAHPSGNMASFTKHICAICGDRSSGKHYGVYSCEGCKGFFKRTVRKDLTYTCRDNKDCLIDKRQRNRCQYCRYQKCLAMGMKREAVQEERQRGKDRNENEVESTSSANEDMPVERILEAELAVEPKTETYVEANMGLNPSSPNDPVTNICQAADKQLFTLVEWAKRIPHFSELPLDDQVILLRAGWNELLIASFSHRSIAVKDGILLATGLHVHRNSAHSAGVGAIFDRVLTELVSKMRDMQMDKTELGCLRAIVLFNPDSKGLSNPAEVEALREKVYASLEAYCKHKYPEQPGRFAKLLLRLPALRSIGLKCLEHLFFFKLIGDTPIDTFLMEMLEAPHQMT

Rattus norvegicus [3] = experiment: Plasma concentrations of R(+)-64 at a dose of 1 mg/kg in Jc1SD rats after intravenous administration after 5 min; format: functional, organism-based; parameters: dose 1 mg/kg
Rattus norvegicus [4] = experiment: Plasma concentrations of R(+)-64 at a dose of 1 mg/kg in Jc1SD rats after intravenous administration after 15 min; format: functional, organism-based; parameters: dose 1 mg/kg
Rattus norvegicus [5] = experiment: Plasma concentrations of R(+)-64 at a dose of 1 mg/kg in Jc1SD rats after intravenous administration after 60 min; format: functional, organism-based; parameters: dose 1 mg/kg
Rattus norvegicus [6] = experiment: Plasma concentrations of S(-)-64 at a dose of 1 mg/kg in Jc1SD rats after intravenous administration after 30 min; format: functional, organism-based; parameters: dose 1 mg/kg
Rattus norvegicus [7] = experiment: Plasma concentrations of S(-)-64 at a dose of 1 mg/kg in Jc1SD rats after intravenous administration after 5 min; format: functional, organism-based; parameters: dose 1 mg/kg
Rattus norvegicus [8] = experiment: Plasma concentrations of R(+)-64 at a dose of 1 mg/kg in Jc1SD rats after intravenous administration after 120 min; format: functional, organism-based; parameters: dose 1 mg/kg
Rattus norvegicus [9] = experiment: Plasma concentrations of S(-)-64 at a dose of 1 mg/kg in Jc1SD rats after intravenous administration after 10 min; format: functional, organism-based; parameters: dose 1 mg/kg
Rattus norvegicus [10] = experiment: Plasma concentrations of R(+)-64 at a dose of 1 mg/kg in Jc1SD rats after intravenous administration after 10 min; format: functional, organism-based; parameters: dose 1 mg/kg
Rattus norvegicus [11] = experiment: Plasma concentrations of S(-)-64 at a dose of 1 mg/kg in Jc1SD rats after intravenous administration after 60 min; format: functional, organism-based; parameters: dose 1 mg/kg
Rattus norvegicus [12] = experiment: Plasma concentrations of S(-)-64 at a dose of 1 mg/kg in Jc1SD rats after intravenous administration after 15 min; format: functional, organism-based; parameters: dose 1 mg/kg
Rattus norvegicus [13] = experiment: Plasma concentrations of R(+)-64 at a dose of 1 mg/kg in Jc1SD rats after intravenous administration after 30 min; format: functional, organism-based; parameters: dose 1 mg/kg
Rattus norvegicus [14] = organism: Rattus norvegicus; experiment: as §1; format: functional; remark: listed apart in the source
Summary of the method: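 Wistar fatty rats, 10–15 weeks old, grouped five per group by plasma glucose and triglyceride. Compound suspended in 0.5% methyl cellulose, given orally by stomach tube once daily for 6 d at three concentrations. Animals had CE-2 pellets and water ad libitum. Plasma glucose measured enzymatically on tail-vein blood. ED25 (mg/kg/d) for 25% reduction from control derived by linear regression over the three doses.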

Mus musculus [15] = organism: Mus musculus; experiment: Effective dose for 25% reduction in plasma lipid-lowering activity in KKAy mice; format: functional
Summary of the method: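 Male/female not stated; KKAy mice, 9–13 weeks old, fed powdered CE-2 chow 3 d, grouped (five per group) by blood glucose. Compounds given as dietary admixture at three levels (0.01, 0.005 or 0.001% in diet) for 4 d. Orbital-vein plasma triglyceride measured enzymatically as % reduction vs control; dose (mg/kg/d) from food intake and body weight; ED25 by linear regression.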

[16] = Plasma lipid-lowering activity at a dosage of 0.005% in the diet in KKA(y) mice.; format: functional, Mus musculus
Summary of the method: (§2)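 KKAy mice (9–13 weeks old), five per group, on powdered CE-2 diet containing compound at 0.001, 0.005 or 0.01% for 4 d. Plasma triglyceride from orbital-vein blood measured enzymatically and reported as maximum percent reduction from control; Dunnett's test; less than 10% reduction flagged.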

[17] = Plasma glucose-lowering activity at a dosage of 0.005% in the diet in KKA(y) mice.; format: functional, Mus musculus
Summary of the method: (§3)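 KKAy mice (9–13 weeks old), five per group, grouped by blood glucose after 3 d on powdered CE-2 chow. Dietary admixture at 0.001, 0.005 or 0.01% for 4 d, food and water ad libitum. Orbital-vein plasma glucose measured enzymatically and expressed as maximum percent reduction versus control; Dunnett's test.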

[18] = Plasma lipid-lowering activity at a dosage of 0.01% in the diet in KKAy mice; format: functional, Mus musculus; summary of the method: as §2
Mus musculus [19] = organism: Mus musculus; experiment: Plasma glucose-lowering activity at a dosage of 0.01% in the diet in KKAy mice; format: functional; summary of the method: as §3
Mus musculus [20] = organism: Mus musculus; experiment: Plasma lipid-lowering activity at a dosage of 0.005% in the diet in KKAy mice;LA denotes less than 10% reduction at this dosage; format: functional, organism-based; summary of the method: as §2
Rattus norvegicus [21] = experiment: Plasma concentration at a dose of 1 mg/kg in Jc1SD rats after intravenous administration upon racemisation after 5 min; format: functional, organism-based; parameters: dose 1 mg/kg
Rattus norvegicus [22] = experiment: Plasma concentration at a dose of 1 mg/kg in Jc1SD rats after intravenous administration upon racemisation after 60 min; format: functional, organism-based; parameters: dose 1 mg/kg
Rattus norvegicus [23] = experiment: Plasma concentration of enantiomer at a dose of 1 mg/kg in Jc1SD rats after intravenous administration upon racemisation after 10 min; format: functional, organism-based; parameters: dose 1 mg/kg
Rattus norvegicus [24] = experiment: Plasma concentration of enantiomer at a dose of 1 mg/kg in Jc1SD rats after intravenous administration upon racemisation after 15 min; format: functional, organism-based; parameters: dose 1 mg/kg
Rattus norvegicus [25] = experiment: Plasma concentration at a dose of 1 mg/kg in Jc1SD rats after intravenous administration upon racemisation after 30 min; format: functional, organism-based; parameters: dose 1 mg/kg
Rattus norvegicus [26] = experiment: Plasma concentration at a dose of 1 mg/kg in Jc1SD rats after intravenous administration upon racemisation after 120 min; format: functional, organism-based; parameters: dose 1 mg/kg
Rattus norvegicus [27] = experiment: Plasma concentration of enantiomer at a dose of 1 mg/kg in Jc1SD rats after intravenous administration upon racemisation after 120 min; format: functional, organism-based; parameters: dose 1 mg/kg
Rattus norvegicus [28] = experiment: Plasma concentration of enantiomer at a dose of 1 mg/kg in Jc1SD rats after intravenous administration upon racemisation after 60 min; format: functional, organism-based; parameters: dose 1 mg/kg
Rattus norvegicus [29] = experiment: Plasma concentration of enantiomer at a dose of 1 mg/kg in Jc1SD rats after intravenous administration upon racemisation after 30 min; format: functional, organism-based; parameters: dose 1 mg/kg
Rattus norvegicus [30] = experiment: Plasma concentration at a dose of 1 mg/kg in Jc1SD rats after intravenous administration upon racemisation after 10 min; format: functional, organism-based; parameters: dose 1 mg/kg
Rattus norvegicus [31] = experiment: Plasma concentration of enantiomer at a dose of 1 mg/kg in Jc1SD rats after intravenous administration upon racemisation after 5 min; format: functional, organism-based; parameters: dose 1 mg/kg
Rattus norvegicus [32] = experiment: Plasma concentration at a dose of 1 mg/kg in Jc1SD rats after intravenous administration upon racemisation after 15 min; format: functional, organism-based; parameters: dose 1 mg/kg

Which ED25 (Rattus norvegicus [1]) does the source give for `Cc1sc(-c2ccccc2)nc1COc1ccc(CCCC2OC(=O)NC2=O)cc1` (single isomer, unassigned; (+)) here?
The ED25 was 0.23 mg/kg/day.

What about the ED25 (Mus musculus [2]) of the same molecule?
Its ED25 is 1.44 mg/kg/day.

What about the EC50 (RXR alpha/PPAR gamma) of the same molecule?
The EC50 was 269 nM.

For `COc1cc(CCCC2OC(=O)NC2=O)ccc1OCc1nc(-c2ccco2)oc1C` (stereo in doubt; (+)-64), which Concentration (Rattus norvegicus [3]) is on record?
Its Concentration is 6.46 µg/mL.

And the Concentration (Rattus norvegicus [4])?
Its Concentration is 5.13 µg/mL.

And the Concentration (Rattus norvegicus [5])?
The Concentration was 3.19 µg/mL.

What about the Concentration (Rattus norvegicus [6]) of the same molecule?
Its Concentration is 0.02 µg/mL.

And the Concentration (Rattus norvegicus [7])?
Its Concentration is 0.02 µg/mL.

What about the Concentration (Rattus norvegicus [8]) of the same molecule?
Its Concentration is 1.46 µg/mL.

What about the Concentration (Rattus norvegicus [9]) of the same molecule?
The Concentration was 0.02 µg/mL.

What about the Concentration (Rattus norvegicus [10]) of the same molecule?
Its Concentration is 6.06 µg/mL.

What about the Concentration (Rattus norvegicus [11]) of the same molecule?
The Concentration was 0.02 µg/mL.

What about the Concentration (Rattus norvegicus [12]) of the same molecule?
Its Concentration is 0.02 µg/mL.

And the Concentration (Rattus norvegicus [13])?
Its Concentration is 4.78 µg/mL.

For `CCc1ccc(CCOc2ccc(CC3SC(=O)NC3=O)cc2)nc1.Cl` (centres undefined) [PIOGLITAZONE HYDROCHLORIDE], which ED25 (Rattus norvegicus [14]) is on record?
Its ED25 is 0.5 mg/kg/day.

And the ED25 (Mus musculus [15])?
The ED25 was 6 mg/kg/day.

Which results are given for `Cc1oc(-c2ccccc2)nc1CCOc1ccc(CCCC2SC(=O)NC2=O)cc1` (centres undefined)?
Activity [16]: 18; Activity [17]: 26; Activity [18]: 42; Activity (Mus musculus [19]): 35

What does the source list for `Cc1oc(-c2ccccc2)nc1COc1ccc(CC2OC(=O)NC2=O)cc1` (centres undefined)?
Activity [17]: 29; LA (Mus musculus [20]): Less than 10% reduction at this dosage

What does the source list for `COc1cc(CCCC2OC(=O)NC2=O)ccc1OCc1nc(-c2ccco2)oc1C` (single isomer, unassigned; (-))?
Concentration (Rattus norvegicus [21]): 0.04 µg/mL; Concentration (Rattus norvegicus [22]): 0.07 µg/mL; Concentration (Rattus norvegicus [23]): 4.3 µg/mL; Concentration (Rattus norvegicus [24]): 3.97 µg/mL; Concentration (Rattus norvegicus [25]): 0.05 µg/mL; Concentration (Rattus norvegicus [26]): 0.07 µg/mL; Concentration (Rattus norvegicus [27]): 1.61 µg/mL; Concentration (Rattus norvegicus [28]): 2.94 µg/mL; Concentration (Rattus norvegicus [29]): 3.65 µg/mL; Concentration (Rattus norvegicus [30]): 0.04 µg/mL; Concentration (Rattus norvegicus [31]): 4.78 µg/mL; Concentration (Rattus norvegicus [32]): 0.04 µg/mL
